As usually defined, the Ki is the equilibrium dissociation constant of an inhibitor or competing ligand from its target.

Test [1] concerns the target Kappa-type opioid receptor (Cavia porcellus, UniProt P41144). The test is described as follows: Tested for binding activity against kappa opioid receptor using [3H]U-69593 ligand. A digest of the protocol: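 Guinea pig brain membranes; competition of test ligand against the tritiated radioligand selective for each site: [3H]DPDPE (δ1), [3H]U69593 (κ), [3H]DAMGO (μ). Ki values derived from the competition curves.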

Test [2] addresses Kappa-type opioid receptor (Cavia porcellus) (UniProt P41144). As to conditions: 100 nM.
In test [3] the target is Delta-type opioid receptor (Mus musculus) (UniProt P32300). As to conditions: 100 nM.
The species named for test [4] is Mus musculus. Nature of the test: Antagonism of antinociceptive effect of delta 1 selective agonist DPDPE in mice (control). The test is classed as functional. A digest of the protocol:
(§1)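 Mouse tail-flick assay; agonist given icv without antagonist pretreatment, timed so its peak effect fell at the centre of the observation period. Control ED50 derived, expressed as nmol/mouse for DPDPE and DSLET and as µmol/kg for morphine and U50488.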

In test [5] the test system is Mus musculus. Nature of the test: Antagonism of antinociceptive effect of delta 1 selective agonist DPDPE in mice, icv (treated). The test is classed as functional. To be noted: central.
The species entered for test [6] is Mus musculus. The test is described as follows: Antagonism of antinociceptive effect of kappa receptor selective agonist U-50,488 in mice (control). The test is classed as functional. The gist of the method: as §1
Test [7] deals with Mus musculus. Nature of the test: Antagonism of antinociceptive effect of kappa receptor selective agonist U-50,488 in mice, icv (treated). The test is classed as functional. To be noted: central. A digest of the protocol:
(§2)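 Mice received 2 nmol antagonist icv, timed with the icv agonist so the antagonist peak (20 min) coincided with the centre of the tail-flick observation period. Treated ED50 is in nmol/mouse for DPDPE and DSLET and in µmol/kg for morphine and U50488. ED50 ratio is treated over control.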

The species entered for test [8] is Mus musculus. Nature of the test: Antagonism of antinociceptive effect of mu receptor selective agonist morphine in mice (control). In kind it is functional. The gist of the method:
as §1

The subject of test [9] is Mus musculus. Nature of the test: Antagonism of antinociceptive effect of mu receptor selective agonist morphine in mice, icv (treated). The test is classed as functional. To be noted: central. The gist of the method: as §2
Test [10] addresses T1, Delta-type opioid receptor (Rattus norvegicus, UniProt P33533). Nature of the test: Tested for binding activity against delta opioid receptor using [3H]naltridole ligand.
Test [11] concerns Mus musculus. The test is described as follows: Antagonism of antinociceptive effect of delta 2 selective agonist DSLET in mice, icv (treated). In kind it is functional. To be noted: central.
For test [12], the species on record is Mus musculus. Nature of the test: Antagonism of antinociceptive effect of delta 2 selective agonist DSLET in mice (control). The test is classed as functional. The gist of the method:
as §1

The target in test [13] is Kappa-type opioid receptor (Cavia porcellus) (UniProt P41144). To be noted: 100 nM. The source holds these as a separate data set.
In test [14] the target is Mu-type opioid receptor (Cavia porcellus) (UniProt P97266). To be noted: 100 nM.
Test [15] has as its target T1, Delta-type opioid receptor. The test is described as follows: Tested for binding activity against delta1 opioid receptor using [3H]DPDPE ligand.

Chain of Delta-type opioid receptor (Mus musculus) (P32300 whole entry): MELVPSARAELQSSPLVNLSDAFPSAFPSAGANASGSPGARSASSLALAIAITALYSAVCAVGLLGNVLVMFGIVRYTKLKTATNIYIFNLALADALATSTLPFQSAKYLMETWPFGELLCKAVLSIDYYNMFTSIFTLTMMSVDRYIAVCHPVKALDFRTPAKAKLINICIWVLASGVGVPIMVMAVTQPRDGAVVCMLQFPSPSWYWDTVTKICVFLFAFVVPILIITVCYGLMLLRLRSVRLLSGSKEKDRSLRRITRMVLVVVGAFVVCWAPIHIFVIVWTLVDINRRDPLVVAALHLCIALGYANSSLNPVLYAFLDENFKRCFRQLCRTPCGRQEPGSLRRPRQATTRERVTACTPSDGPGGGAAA
Chain of Mu-type opioid receptor (Cavia porcellus) (P97266 whole entry): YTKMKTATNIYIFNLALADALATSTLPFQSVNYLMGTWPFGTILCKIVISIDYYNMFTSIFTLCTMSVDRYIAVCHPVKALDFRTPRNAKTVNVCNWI
Chain of Kappa-type opioid receptor (Cavia porcellus) (P41144 whole entry): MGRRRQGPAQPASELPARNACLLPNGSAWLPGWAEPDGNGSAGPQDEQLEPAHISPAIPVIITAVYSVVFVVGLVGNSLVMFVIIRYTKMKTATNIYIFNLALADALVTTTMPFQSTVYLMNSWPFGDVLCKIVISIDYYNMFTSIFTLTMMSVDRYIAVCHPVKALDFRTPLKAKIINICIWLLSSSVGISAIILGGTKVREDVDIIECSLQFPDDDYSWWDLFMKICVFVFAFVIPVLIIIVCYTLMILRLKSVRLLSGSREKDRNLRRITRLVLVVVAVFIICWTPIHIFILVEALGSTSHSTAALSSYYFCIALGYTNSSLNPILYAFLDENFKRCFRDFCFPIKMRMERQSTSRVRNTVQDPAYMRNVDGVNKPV
Chain of Kappa-type opioid receptor (P41144 whole entry): as above
T1 sequence (P33533 whole entry): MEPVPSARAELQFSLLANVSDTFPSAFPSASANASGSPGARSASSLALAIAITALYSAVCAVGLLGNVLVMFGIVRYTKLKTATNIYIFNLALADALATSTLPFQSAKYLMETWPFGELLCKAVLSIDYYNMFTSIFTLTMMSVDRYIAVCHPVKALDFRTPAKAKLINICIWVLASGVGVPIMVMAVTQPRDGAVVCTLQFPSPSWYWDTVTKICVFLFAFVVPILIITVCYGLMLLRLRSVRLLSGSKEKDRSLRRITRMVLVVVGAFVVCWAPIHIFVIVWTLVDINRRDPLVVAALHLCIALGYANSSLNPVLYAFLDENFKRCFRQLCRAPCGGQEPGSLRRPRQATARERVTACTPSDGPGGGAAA

The molecule `O=C1/C(=C\c2ccccc2)C[C@@]2(O)[C@H]3Cc4ccc(O)c5c4[C@@]2(CCN3CC2CC2)[C@H]1O5` had a Ki in test [1] of 66 nM. In addition, the Ke in [2] came to 53 nM; in test [3], 24 nM.
Take `O=C1[C@@H]2Oc3c(O)ccc4c3[C@@]23CCN(CC2CC2)[C@H](C4)[C@]3(O)CC12Cc1ccccc1C2`: the ED50 in test [4] came out at 6.4 uM mouse-1; in test [5], 46.3 µmol/kg; in [6] it was 8.6 uM mouse-1; in test [7], 12.2 µmol/kg; in [8], 6.9 uM mouse-1; in test [9], 21.1 µmol/kg. Also, the results for the ED50 in [11] and in test [12] were 2.8 µmol/kg and 0.7 uM mouse-1, respectively. Besides, the inhibition constant (Ki) in test [1] worked out at 12.5 nM; in test [10], 0.047 nM. Besides, the Ke was 105 nM in test [13], 4.2 nM in test [14] and 0.78 nM in [3].
In turn, `Oc1ccc2c3c1O[C@H]1[C@@H](Nc4ccccc4)CC[C@@]4(O)[C@@H](C2)N(CC2CC2)CC[C@]314` returned a Ki in [1] of 2.2 nM. Moreover, the Ke in [2] amounted to 100 nM; in test [14], 3.2 nM; in [3] it was 8.8 nM.
In turn, `Oc1ccc2c3c1O[C@H]1c4[nH]c5ccccc5c4C[C@@]4(O)[C@@H](C2)N(CC2CC2)CC[C@]314` [NALTRINDOLE] registered an inhibition constant Ki in test [15] of 0.0072 nM.
`O=C1/C(=C/c2ccccc2)C[C@@]2(O)[C@H]3Cc4ccc(O)c5c4[C@@]2(CCN3CC2CC2)[C@H]1O5` [BNTX] registered a Ki in [1] of 5.9 nM. The Ke in test [2] worked out at 100 nM; in test [14] it was 8.3 nM; in test [3] it was 2.9 nM.
In the same order, the values of `Oc1ccc2c3c1O[C@H]1[C@H](Nc4ccccc4)CC[C@@]4(O)[C@@H](C2)N(CC2CC2)CC[C@]314` are 2.2 nM, 6 nM, 1.3 nM and 100 nM.
In test [1], `Oc1ccc2c3c1O[C@H]1C4(CC[C@@]5(O)[C@@H](C2)N(CC2CC2)CC[C@]315)Oc1ccccc1O4` displayed an inhibitory constant (Ki) of 25 nM. In addition, the Ke in test [14] stood at 40 nM.
`O=C1[C@@H](Cc2ccccc2)C[C@@]2(O)[C@H]3Cc4ccc(O)c5c4[C@@]2(CCN3CC2CC2)[C@H]1O5` displayed a Ki in [1] of 25 nM. The Ke in test [14] stood at 21 nM; in test [3], 1.5 nM.

The values are drawn from ChEMBL document CHEMBL1127619, “Synthesis of naltrexone-derived delta-opioid antagonists. Role of conformation of the delta address moiety” (J Med Chem, 1994).
